An excerpt weighted towards active compounds, which were near 3.7% of everything screened.
ERAP1 inh = ERAP1 (human) enzyme inhibition. recombinant ERAP1, Leu-AMC fluorescence, 60 min. inhibition, % at 10.7 µM. actives 0.15% (n = 340,000). AID 652197;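 active = mean replicate inhibition of at least 30%, or all replicates individually reaching that 30% level; inactive = mean below 30% and not every replicate reaching it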
E-selectin induc = E-selectin induction on HUVECs | HUVEC E-selectin immunofluorescence imaging; normalized: neutral wells 0, TNF-alpha wells 100 | actives 0.37% (n = 260,000) | P16581 | activation, % at 7.58 µM;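 active = mean E-selectin-positive cell signal at least 10% of the positive control, reached in at least 60% of replicates, without over 20% cell loss; inconclusive = no rule given, readout overlaps actives, possibly toxicity-flagged; inactive = the rest, including those meeting only one limit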
Target sequence (P16581 whole entry, looked up): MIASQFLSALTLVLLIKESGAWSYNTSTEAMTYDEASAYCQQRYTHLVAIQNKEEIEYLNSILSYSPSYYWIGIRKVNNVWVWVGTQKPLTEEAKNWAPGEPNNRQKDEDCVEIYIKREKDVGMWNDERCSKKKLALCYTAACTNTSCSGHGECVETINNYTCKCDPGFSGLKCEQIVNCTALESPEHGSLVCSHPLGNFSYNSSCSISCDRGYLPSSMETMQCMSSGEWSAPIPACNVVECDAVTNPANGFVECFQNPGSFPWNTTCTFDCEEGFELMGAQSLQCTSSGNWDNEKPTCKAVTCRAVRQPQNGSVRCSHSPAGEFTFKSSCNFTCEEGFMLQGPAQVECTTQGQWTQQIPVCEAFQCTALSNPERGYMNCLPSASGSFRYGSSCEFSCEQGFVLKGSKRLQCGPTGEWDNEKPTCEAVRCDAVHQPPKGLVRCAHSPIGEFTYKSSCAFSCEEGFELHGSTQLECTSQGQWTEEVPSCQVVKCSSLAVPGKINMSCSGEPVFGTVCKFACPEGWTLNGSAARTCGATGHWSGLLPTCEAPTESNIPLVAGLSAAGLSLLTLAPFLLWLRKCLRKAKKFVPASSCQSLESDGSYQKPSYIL
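System: HUVEC / Compound: single concentration / Signal: immunofluorescence imaging / Read-out: percent E-selectin-positive cells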
FGF22 binding = binders of recombinant human FGF22 by thermal shift. activity (Tm shift, normalised), % at 9.99 µM. actives 1.5% (n = 340,000). Q9HCT0. SYPRO orange fluorescence; percent of sucrose octasulfate shift, DMSO zero;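 active = mean Tm shift, scaled 0 neutral to 100 positive control, at about 1.3% or above, every replicate too, limit read from the data; inconclusive = no clear call, values can overlap the other calls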
F508del corr = correctors of CFTR F508del function in bronchial epithelial cells | CFBE cells, YFP halide quenching; stimulated with forskolin plus potentiator P3; % fluorescence drop versus neutral controls | activity (quench increase), % at 7.58 µM | actives 0.36% (n = 350,000);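 active = mean added fluorescence quench of at least 8% versus neutral control, with both replicates also reaching 8%; inconclusive = only one of the mean or replicate conditions met; inactive = mean below 8% and not both replicates reaching 8%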;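 note: cells transiently co-express mutant CFTR-F508del with the halide-sensitive YFP; corrector assay measuring rescue of mutant channel to the surface after 24 h compound exposure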
DENV2 CPE = inhibitors of DENV2 cytopathic effect. DENV2-infected cells, cytopathic effect rescue, plate reader. CPE inhibition, % at 9.99 µM. actives 1.7% (n = 350,000); in the data active = CPE inhibition above about 20%, passing the limit was not always enough; inconclusive = no clear call, values can overlap the other calls; tested in BHK-21 cells
Of the large screens only hits and unclear results are named; the others gave an inactive call; ! = a repeat was not active.

CN(C(=O)c1ccc(NC(=O)Cc2cccc(NC(=O)C3CCN(C(=O)C4CC4)CC3)c2)cc1)C1CC1	DENV2 CPE 34.0
OCCC1CN(Cc2cccn2-c2ccccn2)CCN1C1CCCCC1 (stereo unspecified)	FGF22 binding 44 (no result: E-selectin induc)
C[C@H]1CN([C@@H](C)CO)C(=O)c2cc(NC(=O)CCN3CCOCC3)ccc2O[C@@H]1CN(C)Cc1ccncc1	E-selectin induc 362
CCCC(=O)Nc1ccc2c(c1)C(=O)N(C)C[C@@H](OC)[C@H](C)CN(Cc1ccccc1)[C@@H](C)CO2	none
COc1ccc(S(=O)(=O)N(C)C[C@@H]2OCCCC[C@H](C)Oc3ccc(NC(=O)c4ccccc4)cc3C(=O)N([C@H](C)CO)C[C@H]2C)cc1	none
CC(=O)c1cccc(NC(=O)C(=O)Nc2cccc3ccccc23)c1	FGF22 binding 43 (no result: E-selectin induc)
O=C(C[C@H]1C=C[C@H](NC(=O)CCN2CCCCC2)[C@H](CO)O1)Nc1ccccc1	none (no result: FGF22 binding)
CN1CCN(CCCOc2ccc(-c3ccccc3)cc2)CC1	none (no result: E-selectin induc)
CC1=NN(c2ccccc2)C(=O)/C1=C\C=C\c1ccccc1	none
O=C(C[C@H]1CC[C@@H]2[C@H](COC[C@@H](O)CN2Cc2ccncc2)O1)NCC1CC1	none
c1ccc(Nc2nnc(-c3cccnc3)s2)cc1	E-selectin induc 48
O=C(CNC(=O)c1ccccc1)OCC(=O)c1ccccc1Cl	DENV2 CPE 28
CCOC(=O)c1cc2c(n(-c3ccc(Cl)cc3)c1=O)CCCC2=O	FGF22 binding 43.8 (no result: E-selectin induc)
Nc1c(C(=O)NCc2cccs2)nnn1CC(=O)Nc1cccc(Cl)c1	FGF22 binding 43 (no result: E-selectin induc)
COc1ccc(C(=O)Nc2ccc(NC(=O)c3ccco3)cc2)cc1	none (no result: E-selectin induc)
COc1ccc(S(=O)(=O)N(C)C[C@H]2Oc3ccc(NC(=O)CCCN(C)C)cc3C(=O)N([C@@H](C)CO)C[C@@H]2C)cc1	E-selectin induc 52
COc1ccc(S(=O)(=O)Nc2ccc3c(c2)C(=O)N([C@H](C)CO)C[C@H](C)[C@H](CN(C)C(=O)Nc2c(C)noc2C)OCCCC[C@H](C)O3)cc1	FGF22 binding 1.3
CC(=O)c1cccc(CN2CCN(C(C)C)C(CCO)C2)c1 (stereo unspecified)	FGF22 binding 44
CNC[C@@H]1Oc2ncc(-c3cccc(C(=O)N(C)C)c3)cc2C(=O)N([C@@H](C)CO)C[C@@H]1C	none (no result: ERAP1 inh, FGF22 binding, DENV2 CPE)
COc1ccccc1C(=O)N1C[C@@H]2[C@H](c3ccccc31)[C@@H](CO)N2Cc1ccc(F)cc1	none (no result: ERAP1 inh, FGF22 binding, DENV2 CPE)
Cc1ccc(/C=C2/SC(=Nc3ccc(F)cc3)NC2=O)s1	ERAP1 inh 82
CN(C)c1ccc2c(c1)[C@@H]1C[C@H](CC(=O)NCc3ccc(Oc4ccccc4)cc3)O[C@@H](CO)[C@@H]1O2	none (no result: E-selectin induc)
COc1ccc(OC)c(C2CC(c3ccccc3)=NN2C(=S)Nc2ccccc2)c1 (stereo unspecified)	F508del corr 11
O=C(Nc1cc(F)ccc1F)N1CCCCN2[C@H](CO)[C@H](c3ccc(-c4ccccc4)cc3)[C@H]2C1	DENV2 CPE 62
COc1ccc(C(=O)CSc2nnc(CN3CCCC3)n2-c2ccc(F)cc2)c(OC)c1	FGF22 binding 43.6 (no result: E-selectin induc)
Cc1c(NC(=O)CN2CCN(c3ccc(F)cc3)CC2)c(=O)n(-c2ccccc2)n1C	none (no result: E-selectin induc)
O=C(Oc1c(CN2CCOCC2)cc(Cl)c2cccnc12)c1ccccc1Br	DENV2 CPE 41 (no result: E-selectin induc)
C[C@@H]1CN([C@@H](C)CO)C(=O)c2cccc(NC(=O)Nc3ccccc3)c2O[C@@H]1CN(C)C(=O)Nc1cccc2ccccc12	none (no result: ERAP1 inh, DENV2 CPE)
O=c1cc(-c2ccc(O)cc2)oc2c(-c3c(O)cc(O)c4c(=O)cc(-c5ccc(O)cc5)oc34)c(O)cc(O)c12	none (no result: E-selectin induc)
Clc1ccc(-c2nc3c4ccccc4ccn3c2Cc2cccc(Cl)c2)cc1	none
CC(=O)NC1=NC(=O)/C(=C/c2cc(C)n(-c3ccc(NC(C)=O)cc3)c2C)S1	none
CN1C[C@@H]2[C@H](c3ccccc31)[C@H](CO)N2C(=O)CN1CCOCC1	DENV2 CPE 37
NC(=NCCCCCCN=C(N)/N=C(\N)Nc1ccc(Cl)cc1)/N=C(\N)Nc1ccc(Cl)cc1	F508del corr 12!, DENV2 CPE inconclusive
COc1ccc(CN2[C@H](CO)[C@H]3c4ccccc4N(C(=O)Nc4ccc(F)cc4)C[C@H]32)cc1	DENV2 CPE 22
COc1ccc(S(=O)(=O)N(C)C[C@H]2Oc3ccc(NC(=O)CCCN(C)C)cc3C(=O)N([C@@H](C)CO)C[C@H]2C)cc1	E-selectin induc 97, DENV2 CPE 33
C[C@H]1CN([C@@H](C)CO)C(=O)c2ccccc2-c2ccccc2CO[C@H]1CN(C)Cc1ccc(C(=O)O)cc1	none
COCCNc1nc(Nc2ccccc2Cl)c2sccc2n1	DENV2 CPE 38
Cc1csc(=O)n1CCC(=O)OCC(=O)Nc1cc([N+](=O)[O-])ccc1Cl	DENV2 CPE 37 (no result: E-selectin induc)
C[C@@H]1CCCCO[C@@H](CN(C)S(=O)(=O)c2cn(C)cn2)[C@H](C)CN([C@@H](C)CO)C(=O)c2cc(NS(=O)(=O)c3ccc(Cl)cc3)ccc2O1	DENV2 CPE 28 (no result: E-selectin induc)
C[C@@H]1CN([C@H](C)CO)C(=O)c2cccc(NC(=O)C3CC3)c2O[C@H]1CN(C)Cc1ccncc1	none
CC(C)(C)OC(=O)NOCC(=O)N(CC(=O)c1ccccc1)Cc1ccccc1	DENV2 CPE 28.7
CC(C)(C)c1ccc(NC(=O)c2ccccc2)c([N+](=O)[O-])c1	FGF22 binding 44 (no result: E-selectin induc)
CO[C@@H]1CN(C)C(=O)c2cc(NC(=O)c3ccc(Oc4ccccc4)cc3)ccc2OC[C@@H](C)NC[C@H]1C	none
C[C@H](CO)N1C[C@H](C)[C@@H](CN(C)C(=O)C2CCC2)Oc2ncc(C#CC(C)(C)O)cc2C1=O	DENV2 CPE 23
O=[N+]([O-])c1ccccc1S(=O)(=O)Nc1cccc(-c2ccc3nncn3n2)c1	DENV2 CPE 65 (no result: E-selectin induc)
C/C=C/c1ccc(C2[C@H]3CNC[C@@H]2N3C(=O)NCCC)cc1 (stereo partly specified)	DENV2 CPE 25.4! (no result: FGF22 binding)
CN(C)c1ccc(/C=N/N2CCN(Cc3ccccc3Cl)CC2)cc1	DENV2 CPE 55 (no result: E-selectin induc)
C[C@H](CO)N1C[C@H](C)[C@@H](CN(C)C(=O)C2CCOCC2)Oc2cc(C#Cc3ccncc3)ccc2S1(=O)=O	none
O=C(C[C@@H]1CC[C@H]2[C@@H](COC[C@H](O)CN2Cc2nccs2)O1)NCc1ccccc1F	none
Cc1ccc(S(=O)(=O)N(C)C[C@H]2Oc3ncc(Br)cc3C(=O)N([C@@H](C)CO)C[C@@H]2C)cc1	none
O=C(CC(F)(F)F)N1C[C@@H]2[C@H](c3ccccc31)[C@H](CO)N2C(=O)c1ccncc1	none
C[C@H]1CN([C@@H](C)CO)C(=O)c2cc(NS(=O)(=O)c3cccs3)ccc2O[C@H]1CN(C)S(=O)(=O)c1cn(C)cn1	none
CO[C@@H]1CN(C)C(=O)c2cc(NC(=O)c3ccc4c(c3)OCO4)ccc2OC[C@@H](C)N(CC2CC2)C[C@H]1C	none
C/C=C/c1ccc2c(c1)O[C@H](CN(C)C(=O)Nc1ccc(C(F)(F)F)cc1)[C@H](C)CN([C@H](C)CO)S2(=O)=O	FGF22 binding 1.8
O=C(CSc1nc(C2CCCCC2)nc2ccccc12)NCc1ccc2c(c1)OCO2	FGF22 binding 44 (no result: E-selectin induc)
Cc1noc(C)c1NC(=O)Nc1ccc2c(c1)C(=O)N([C@H](C)CO)C[C@@H](C)[C@@H](CN(C)C(=O)Nc1ccccc1)O2	none (no result: ERAP1 inh, FGF22 binding, DENV2 CPE)
O=C1N(Cc2cccc(Cl)c2)C[C@@H]2C[C@@H](c3cccn3-c3nccs3)N3CCC[C@@]123	none (no result: ERAP1 inh)
C[C@@H]1CN([C@H](C)CO)S(=O)(=O)c2ccc(/C=C/c3ccccc3)cc2O[C@H]1CN(C)C(=O)NC1CCCCC1	F508del corr 9.6 (no result: E-selectin induc)
CN1C(=O)c2cc(NC(=O)c3cccc(C(F)(F)F)c3)ccc2OC[C@@H]2O[C@H](CC(=O)NCCN3CCCC3)CC[C@@H]21	none
O=Cc1ccc(N2CCCCC2)cc1	none (no result: E-selectin induc)
O=C(Cc1ccccc1)NC1CCN(C(=O)c2ccc([N+](=O)[O-])cc2)CC1	none

Screening data: PubChem, Broad Institute
